Data set [1] has as its system Plasmodium falciparum. In words: ST_JUDE: Plasmodium falciparum 3D7 EC50 (uM) as measured by SYBR green dye. Format: functional, organism-based.
In data set [2] the test system is Plasmodium falciparum. In words: ST_JUDE: Plasmodium falciparum K1 EC50 (uM) as measured by SYBR green dye. Format: functional, organism-based.
Data set [3] concerns Plasmodium falciparum. In words: ST_JUDE: Cytotoxicity against Plasmodium falciparum 3D7. Format: functional, organism-based. In outline:
(§1)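 Asexual P. falciparum grown in human erythrocytes, exposed to compounds for 72 h, and growth read as the DNA quantity in treated versus control cultures. Dose-response run at 12 concentrations from 10 μM to 5 nM.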

In data set [4] the test system is Plasmodium falciparum. In words: ST_JUDE: Cytotoxicity against Plasmodium falciparum K1. Format: functional, organism-based. In a few lines: as §1
For data set [5], the system named is Plasmodium falciparum. In words: ST_JUDE: Cytotoxicity against Plasmodium falciparum V1/S. Format: functional, organism-based.
Another data set deals with Toxoplasma gondii. In words: ST_JUDE: Growth inhibition of to Toxoplasma gondii, in human U-2OS cells, as measured by luciferase. Format: functional, organism-based. The following applies: RH, U2OS. In a few lines:
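T. gondii parasites engineered to express luciferase; drug sensitivity read by luminescence.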

In a further data set the test system is Trypanosoma brucei. In words: ST_JUDE: Cytotoxicity using luciferase to measure ATP as an indicator of the viability of Trypanosoma brucei. Format: functional, organism-based.
A further data set concerns Leishmania major. In words: ST_JUDE: Cytotoxicity using Alamar Blue to measure viability of Leishmania major. Format: functional, organism-based. In outline: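 L. major promastigotes; drug susceptibility read with Alamar Blue.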
On the technique in general: The colour change of resazurin is a common sign of viable cells or microbes.

A short description of data set [6]: ST_JUDE: Cytotoxicity using luciferase to measure ATP as an indicator of the viability of human foreskin fibroblast cells (BJ). Format: toxicity, cell-based.
Data set [7] is described as follows: ST_JUDE: Cytotoxicity using luciferase to measure ATP as an indicator of the viability of human epithelial hepatocellular carcinoma cells (HepG2). Format: toxicity, cell-based.
A short description of data set [8]: ST_JUDE: Cytotoxicity using luciferase to measure ATP as an indicator of the viability of human epithelial embryonic kidney cells (HEK293). Format: toxicity, cell-based.
Data set [9] is described as follows: ST_JUDE: Cytotoxicity using luciferase to measure ATP as an indicator of the viability of human Burkitt''s lymphoma lymphoblast cells (Raji). Format: toxicity, cell-based.
Data set [10] concerns Plasmodium falciparum. In words: ST_JUDE: Cytotoxicity against Plasmodium falciparum Dd2. Format: functional, organism-based.
The subject of data set [11] is Plasmodium falciparum. In words: ST_JUDE: Cytotoxicity against Plasmodium falciparum W2. Format: functional, organism-based.
In data set [12] the test system is Plasmodium falciparum. In words: ST_JUDE: Cytotoxicity against Plasmodium falciparum SB-A6. Format: functional, organism-based.
Data set [13] relates to Plasmodium falciparum. In words: ST_JUDE: Cytotoxicity against Plasmodium falciparum D10 transfected with yeast DHOD. Format: functional, organism-based.

The record followed here is ChEMBL document CHEMBL1154198, “Chemical genetics of Plasmodium falciparum” (Nature, 2010).

For `COc1ccc(C2CC(=O)C3=C(C2)NC(=O)CC3c2ccc(C(F)(F)F)cc2)cc1OC` (stereo not given), the EC50 in the data set on Plasmodium falciparum [1] is 599 nM; in the data set with Plasmodium falciparum [2], 872 nM; in the data set with Plasmodium falciparum [3], 2150 nM; with Plasmodium falciparum [4], 1590 nM; with Plasmodium falciparum [5], 1190 nM; in the data set on Toxoplasma gondii, more than 26000 nM. Further, the EC50 in the data set on Trypanosoma brucei was more than 45500 nM; with Leishmania major, more than 20300 nM; in data set [6], more than 47500 nM; in data set [7], more than 47500 nM; in [8] it was more than 47500 nM; in data set [9] it was more than 47500 nM. The EC50 was 894 nM with Plasmodium falciparum [10], 417 nM in the data set on Plasmodium falciparum [11], 1090 nM with Plasmodium falciparum [12] and 1110 nM in the data set on Plasmodium falciparum [13].

With `Cc1ccc(C)c(NC(=O)CC2C(=O)N(c3ccccc3)C(=S)N2Cc2ccco2)c1` (stereo not given), the EC50 with Plasmodium falciparum [1] was 259 nM; in the data set on Plasmodium falciparum [2], 395 nM; with Plasmodium falciparum [3], 2510 nM; with Plasmodium falciparum [4], 2720 nM; in the data set on Plasmodium falciparum [5] it was 361 nM; in the data set on Toxoplasma gondii it was more than 24100 nM. Also, the EC50 is more than 42300 nM in the data set with Trypanosoma brucei; more than 18900 nM in the data set on Leishmania major; more than 44100 nM in [6]; more than 44100 nM in data set [7]; more than 44100 nM in [8]; 41000 nM in data set [9]. The EC50 in the data set with Plasmodium falciparum [10] amounted to 428 nM; in the data set on Plasmodium falciparum [11], 292 nM; in the data set with Plasmodium falciparum [12] it was 385 nM; with Plasmodium falciparum [13], 449 nM.

As to `Cc1oc2c(c1C(=O)NCCC(C)C)C(=O)c1ccccc1C2=O`, the EC50 in the data set with Plasmodium falciparum [1] is 7610 nM; in the data set on Plasmodium falciparum [2], 424 nM; in the data set on Plasmodium falciparum [3], 1230 nM; in the data set on Plasmodium falciparum [4] it was 1170 nM; in the data set on Plasmodium falciparum [5] it was more than 10900 nM; with Toxoplasma gondii, more than 23300 nM. Besides, the half-maximal effective concentration (EC50) with Trypanosoma brucei was 2380 nM; in the data set on Leishmania major it was more than 18200 nM; in data set [6] it was more than 42500 nM; in data set [7] it was more than 42500 nM; in data set [8], more than 42500 nM; in data set [9] it was more than 42500 nM. Further, the concentration giving a half-maximal response (EC50) in the data set with Plasmodium falciparum [10] is 2340 nM; in the data set on Plasmodium falciparum [11], more than 10900 nM; in the data set on Plasmodium falciparum [12], 1120 nM; in the data set on Plasmodium falciparum [13], 842 nM.

Take `CCO/C(O)=C1\C(C)=NC2=C(C(=O)CC(c3ccc(OC)c(OC)c3)C2)C1c1ccccc1Cl` (stereo not given): the EC50 is 60.4 nM in the data set with Plasmodium falciparum [1]; 138 nM with Plasmodium falciparum [2]; 70.2 nM in the data set on Plasmodium falciparum [3]; 91.3 nM in the data set with Plasmodium falciparum [4]; 118 nM with Plasmodium falciparum [5]; more than 24400 nM in the data set on Toxoplasma gondii. In addition, the EC50 in the data set with Trypanosoma brucei was 9640 nM; in the data set on Leishmania major, more than 19100 nM; in data set [6] it was more than 44600 nM; in data set [7], more than 44600 nM; in data set [8], more than 44600 nM; in data set [9], more than 44600 nM. For the same compound, the EC50 with Plasmodium falciparum [10] turned out to be 60.8 nM; in the data set with Plasmodium falciparum [11], 16.5 nM; in the data set on Plasmodium falciparum [12], 56.1 nM; in the data set on Plasmodium falciparum [13] it was 57.3 nM.

Take `CCCCCOc1ccc(N(C(C)=O)C2=C(N3CCCCC3)C(=O)c3ccccc3C2=O)cc1`: the EC50 was 728 nM in the data set on Plasmodium falciparum [1]; 371 nM in the data set with Plasmodium falciparum [2]; 193 nM with Plasmodium falciparum [3]; 129 nM in the data set with Plasmodium falciparum [4]; 114 nM in the data set on Plasmodium falciparum [5]; more than 16100 nM with Toxoplasma gondii. Moreover, the EC50 with Trypanosoma brucei was 4140 nM; in the data set on Leishmania major, more than 12600 nM; in data set [6], more than 29300 nM; in data set [7] it was 9760 nM; in data set [8] it was more than 29300 nM; in [9] it was 4100 nM. Moreover, the concentration giving a half-maximal response (EC50) in the data set with Plasmodium falciparum [10] was found to be 754 nM; in the data set with Plasmodium falciparum [11], 386 nM; with Plasmodium falciparum [12] it was 110 nM; with Plasmodium falciparum [13], 61.5 nM.

For `Cc1ccc(C)c(N2CCN(Cc3cc(Cl)ccc3O)CC2)c1`, the EC50 with Plasmodium falciparum [1] is 724 nM; in the data set on Plasmodium falciparum [2], 261 nM; in the data set with Plasmodium falciparum [3] it was 496 nM; in the data set on Plasmodium falciparum [4] it was 195 nM; in the data set with Plasmodium falciparum [5], 328 nM; with Toxoplasma gondii, more than 19700 nM. The concentration for a half-maximal effect (EC50) with Trypanosoma brucei was more than 34400 nM; in the data set with Leishmania major, more than 15400 nM; in [6], more than 35900 nM; in [7], more than 35900 nM; in [8], more than 35900 nM; in data set [9], more than 35900 nM. Also, the EC50 amounted to 323 nM with Plasmodium falciparum [10], 1010 nM with Plasmodium falciparum [11], 536 nM in the data set with Plasmodium falciparum [12] and 549 nM in the data set on Plasmodium falciparum [13].

For `CCCO/C(O)=C1\C(C)=NC2=C(C(=O)CC(c3ccc(OC)c(OC)c3)C2)C1c1cccc(Cl)c1` (stereo not given), the 50% effective concentration (EC50) is 536 nM in the data set with Plasmodium falciparum [1]; 188 nM in the data set with Plasmodium falciparum [2]; 732 nM in the data set with Plasmodium falciparum [3]; 426 nM in the data set with Plasmodium falciparum [4]; 518 nM in the data set with Plasmodium falciparum [5]; more than 20700 nM with Toxoplasma gondii. In addition, the concentration giving a half-maximal response (EC50) with Trypanosoma brucei is 5150 nM; in the data set with Leishmania major, more than 16200 nM; in [6], more than 37700 nM; in data set [7], more than 37700 nM; in data set [8] it was more than 37700 nM; in data set [9] it was more than 37700 nM. Moreover, the 50% effective concentration (EC50) with Plasmodium falciparum [10] was determined as 1020 nM; in the data set with Plasmodium falciparum [11], 586 nM; in the data set with Plasmodium falciparum [12], 199 nM; in the data set with Plasmodium falciparum [13], 330 nM.

For the compound `CCO/C(O)=C1\C(C)=NC2=C(C(=O)CC(c3ccc(OC)c(OC)c3)C2)C1c1cccc(Cl)c1` (stereo not given), the concentration giving a half-maximal response (EC50) with Plasmodium falciparum [1] was 716 nM; in the data set on Plasmodium falciparum [2], 226 nM; with Plasmodium falciparum [3], 831 nM; in the data set with Plasmodium falciparum [4] it was 487 nM; in the data set on Plasmodium falciparum [5], 902 nM; in the data set on Toxoplasma gondii, more than 22900 nM. The EC50 was 16700 nM in the data set on Trypanosoma brucei; more than 17900 nM with Leishmania major; more than 41900 nM in [6]; more than 41900 nM in [7]; more than 41900 nM in data set [8]; more than 41900 nM in data set [9]. Also, the EC50 in the data set on Plasmodium falciparum [10] is 1480 nM; in the data set with Plasmodium falciparum [11] it was 1800 nM; with Plasmodium falciparum [12], 335 nM; in the data set with Plasmodium falciparum [13] it was 531 nM.

As for `Cc1cccc(N2CCN(Cc3ccccc3O)CC2)c1C`, the concentration giving a half-maximal response (EC50) was 1070 nM in the data set on Plasmodium falciparum [1]; 531 nM with Plasmodium falciparum [2]; 976 nM in the data set with Plasmodium falciparum [3]; 355 nM with Plasmodium falciparum [4]; 403 nM with Plasmodium falciparum [5]; more than 17900 nM with Toxoplasma gondii. Besides, the EC50 in the data set with Trypanosoma brucei was more than 31300 nM; with Leishmania major, more than 14000 nM; in [6] it was more than 32700 nM; in data set [7], more than 32700 nM; in [8] it was more than 32700 nM; in data set [9], more than 32700 nM. Moreover, the half-maximal effective concentration (EC50) turned out to be 626 nM with Plasmodium falciparum [10], 951 nM in the data set on Plasmodium falciparum [11], 29.5 nM in the data set with Plasmodium falciparum [12] and 813 nM with Plasmodium falciparum [13].

Turning to `O=S(=O)(c1ccc(Cl)cc1)N1CCN(C(=S)NCc2ccco2)CC1`, the 50% effective concentration (EC50) in the data set on Plasmodium falciparum [1] was 1510 nM; in the data set on Plasmodium falciparum [2] it was 1270 nM; in the data set with Plasmodium falciparum [3] it was 864 nM; in the data set on Plasmodium falciparum [4] it was 1150 nM; with Plasmodium falciparum [5], 2400 nM; in the data set on Toxoplasma gondii, more than 16500 nM. The EC50 in the data set with Trypanosoma brucei was 24900 nM; in the data set with Leishmania major it was more than 12900 nM; in data set [6], more than 30100 nM; in data set [7], more than 30100 nM; in data set [8], more than 30100 nM; in data set [9], more than 30100 nM. For the same compound, the EC50 with Plasmodium falciparum [10] came to 849 nM; with Plasmodium falciparum [11], 820 nM; in the data set with Plasmodium falciparum [12] it was 4460 nM; with Plasmodium falciparum [13], 3490 nM.

As usually defined, the EC50 is the concentration that produces a half-maximal response. Low values mean higher potency in that assay, high ones lower potency in that assay.
